A selection: hits, their analogues and other compounds. The true share with any hit is near 2.9%.
MEKK3 PB1 HTS – MEKK3-MEK5 PB1 interaction, increase or decrease. Q99759. bead-based flow cytometry, Alexa488-MEK5 binding to MEKK3; actives lie on both sides; 0 = blocked by unlabeled MEK5, 100 = vehicle. binding response (% of control), % at 10 µM. hit rate 1.4% among 290,000. AID 1529;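 active = binding response more than 3 SD above or below the average of its plate-row segment, actives on both sides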;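 note: Alexa488 bead fluorescence after subtracting the streptavidin-only scavenger bead signal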
Target sequence (Q99759 whole entry, looked up): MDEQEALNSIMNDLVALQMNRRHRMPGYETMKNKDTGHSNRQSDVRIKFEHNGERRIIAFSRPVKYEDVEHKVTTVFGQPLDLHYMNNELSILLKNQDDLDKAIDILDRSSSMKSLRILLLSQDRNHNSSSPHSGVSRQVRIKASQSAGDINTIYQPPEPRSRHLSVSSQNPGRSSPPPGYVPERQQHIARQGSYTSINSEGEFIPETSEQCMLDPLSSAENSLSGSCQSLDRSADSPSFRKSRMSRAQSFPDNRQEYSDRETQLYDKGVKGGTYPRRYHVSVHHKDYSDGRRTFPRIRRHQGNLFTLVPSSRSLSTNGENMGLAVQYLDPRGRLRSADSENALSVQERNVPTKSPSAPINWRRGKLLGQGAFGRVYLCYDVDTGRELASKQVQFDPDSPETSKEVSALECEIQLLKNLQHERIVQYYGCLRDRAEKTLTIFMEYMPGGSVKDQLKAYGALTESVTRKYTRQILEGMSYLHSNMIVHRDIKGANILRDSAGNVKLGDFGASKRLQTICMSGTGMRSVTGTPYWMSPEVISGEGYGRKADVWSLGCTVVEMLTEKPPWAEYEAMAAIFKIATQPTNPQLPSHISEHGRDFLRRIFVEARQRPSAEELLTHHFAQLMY
Dynein transport – dynein cargo transport inhibition. z-score, hits read low. hit rate 0.47% among 220,000. AID 1381. 3617.4 mouse cells, GR-EGFP nuclear translocation imaging; test concentration mostly 20 µM; stimulated with dexamethasone, 1 µM; stronger effect = lower value;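 active = plate z-score of nuclear minus cytoplasmic receptor signal below a set negative limit, without overly bright fluorescence or cell loss, cut at about -3.5 in these data, passing the limit was not always enough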;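 note: z-score of nuclear minus cytoplasmic ring GR-EGFP intensity difference per well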
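medium = tetracycline-free induction medium containing charcoal-stripped FBS | probe or stimulus = dexamethasone, 1.0 µM final | timing = 48 h induction, then 1 h compound, then 30 min agonist, 37 °C | detection = automated 10x imaging of fixed Hoechst-stained cells | read-out basis = nuclear versus cytoplasmic GR-EGFP signal, averaged per well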
MEKK2 WT-MEK5 – raises or lowers MEK5 binding to wildtype human MEKK2 PB1 domain | Q9Y2U5 | bead flow cytometry, Alexa488-MEK5 binding to MEKK2 WT; actives lie on both sides | binding response (% of control), % at 10 µM | hit rate 1.1% among 290,000 | AID 1531; in the data active = binding response below about 67% or above about 130%
B2AR ag – agonists of human beta-2 adrenergic receptor inducing internalization. P07550. Am2.2-beta2AR cells, FAP receptor internalization, flow cytometry. response, % (test concentration not listed). hit rate 0.43% among 340,000;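 active = response above a set limit, near 3 SD of response in nonfluorescent compounds, cut at about 42% in these data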
MEKK2mut PB1 HTS – signal of MEK5 binding to mutant human MEKK2 PB1 domain; percent response, % at 10 µM; AID 1530; bead flow cytometry, Alexa488-MEK5 binding to MEKK2 mutant; hit rate 0.35% among 290,000; in the data active = percent response above about 24%, passing the limit was not always enough
ATG4B inhibitor – blocks human ATG4B protease cleavage of LC3 substrate; ATG4B cleavage of LC3-PLA2, NBD-HPC fluorescence, 1 h; hit rate 0.51% among 340,000; inhibition, % at 8.33 µM; AID 504462; Q9Y4P1; in the data active = inhibition above about 40%
MEKK2wt confirm – raises or lowers MEK5 binding to wildtype human MEKK2, retest; shares compounds with MEKK3 PB1 HTS; bead flow cytometry, Alexa488-MEK5 binding to MEKK2 WT; actives lie on both sides; binding response (% of control), % at 10 µM; hit rate 2.4% among 5,900; AID 1892; in the data active = binding response below about 16% or above about 210%; inactive = in between
MEKK2mut-MEK5 – signal of MEK5 binding to mutant human MEKK2, retest | shares compounds with MEKK3 PB1 HTS | percent response, % at 10 µM | bead flow cytometry, Alexa488-MEK5 binding to MEKK2 mutant | hit rate 2% among 5,900; in the data active = percent response mostly above about 71%, no sharp cut-off; inactive = mostly below about 38%;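 note: higher means compound restores mutant binding toward wildtype level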
MEKK3 confirm – MEKK3-MEK5 PB1 inhibition, single concentration confirmation. shares compounds with MEKK3 PB1 HTS. bead flow cytometry, Alexa488-MEK5 binding to MEKK3; stronger effect = lower value. binding response (% of control), % at 10 µM. hit rate 1.8% among 5,900;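 active = binding response below 72% of control, or above a set upper limit, though filed actives all read lower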;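 note: 100% = DMSO only wells and 0% = binding blocked by excess unlabeled MEK5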
The depositor's hits bear a star; · = not tested or not shown; [ ] = remark or other dose.

SMILES	MEKK3 PB1 HTS	Dynein transport	MEKK2 WT-MEK5	B2AR ag	MEKK2mut PB1 HTS	ATG4B inhibitor	MEKK2wt confirm	MEKK2mut-MEK5	MEKK3 confirm
Nc1ccccc1NC(=O)c1ccccc1N	3.0*[inhibitor]	0.53	3.0*[inhibitor]	-3	-16	-8	100	-6	103
COc1ccc(Oc2ccc(C(F)(F)F)cc2NC(=O)c2ccc(C)cc2)cc1	142*	-0.41	135	4	37	3	105	-2	103
CSc1cccc(NC(=S)NCCCN2CCN(c3ccc(F)cc3)CC2)c1	115	0.77	142*	-11	18	-5	134	9	103
Cc1ccc(NC(=O)CCCN2C(=O)NC(C)(C)C2=O)cc1	·	·	·	0	·	-11	·	·	·
Cc1cc2cc(CNC(=S)NCc3ccccc3)ccc2n1C	97	0.27	98	-4	-9	36	·	·	·
COc1cc(CNC2CCCCCCC2)cc(Cl)c1OCC(N)=O	98	·	105	-2	0	-6	·	·	·
CCCCCc1cc(=O)oc2c(C(CCN3CCCC3)c3ccc(N(C)C)cc3)c(OC)cc(OC)c12 (stereo not drawn)	118	-5.3	151*	35	42*	12	184	83*	108
CCc1ccc(C(=O)NC(CCSC)C(=O)OC)cc1 (stereo not drawn)	3.0*[inhibitor]	-0.59	3.0*[inhibitor]	6	4	-6	93	-5	100
COC(=O)CSc1nc(N)c(C#N)c(-c2ccco2)c1C#N	93	0.22	94	16	-6	-3	·	·	·
CC(C)NC(=O)COC(=O)c1ccccc1CSC1=NCCS1	100	·	99	-8	-3	2	·	·	·
CCn1c2ccccc2c2nnc(SCC(=O)Nc3c(C)n(C)n(-c4ccccc4)c3=O)nc21	2.0*[inhibitor]	0.24	2.0*[inhibitor]	-14	-17	-13	101	-2	97
CC(C)C(=O)Nc1cccc(COc2ccccc2CN(Cc2ccccc2)C(=O)OC(C)(C)C)c1	·	·	·	5	·	·	·	·	·
Cc1cc(C(=O)Nc2ccccc2)oc(=O)c1	49*[inhibitor]	0.28	66	-1	-25	-2	99	-7	91
CC(=O)NC(=S)Nc1cccc(S(=O)(=O)NC2=NCCC2)c1	101	-0.7	100	-7	-1	-10	·	·	·
COc1cccc(-n2nnnc2SCC(=O)Nc2ccccc2OC)c1	99	·	96	0	-1	-4	·	·	·
CCOc1cc(/C=C2/SC(=S)N(Cc3ccccc3)C2=O)ccc1O	96	·	61*[inhibitor]	-293	-4	-4	84	-6	101
COc1ccc(NS(=O)(=O)c2cccc(C(=O)NC3CCN(Cc4ccccc4)CC3)c2)cc1	77*[inhibitor]	·	110	11	-4	-7	120	7	105
COc1ccc(CNC(=O)CSc2nc3ccccc3n2C(C)=O)cc1	109	·	110	-1	10	1	·	·	·
CCN1CCN(Cc2ccc(NC(=O)c3ccc(C)c(NC(=O)c4cccc5[nH]ccc45)c3)cc2C(F)(F)F)CC1	106	-0.88	124	17	74*	4	187	55	100
CN(C)CCCN(C(=O)c1ccc(S(=O)(=O)N(C)Cc2ccccc2)cc1)c1nc2cc3c(cc2s1)OCO3	112	·	192*	32	41*	23	189	45	107
O=C(CNC(=S)NC(=O)c1ccc(F)cc1)c1ccccc1	136*	1.4	107	1	2	8	103	-2	101
CCCC(=O)Nc1c(C)n[nH]c1C	95	0.69	99	-1	0	-1	·	·	·
CN1CCN(CC/C=C2/c3ccccc3Sc3ccc(S(=O)(=O)N(C)C)cc32)CC1	78	·	143*	21	19	-6	127	10	101
CCN(CC(=O)Nc1cc(Cl)ccc1Cl)C(=O)c1ccc(-n2cccn2)cc1	·	·	·	-11	·	6	·	·	·
CC/C(=N/O)C(=O)c1ccc(Br)cc1	110	0.99	107	-6	1	3	·	·	·
SMILES	MEKK3 PB1 HTS	Dynein transport	MEKK2 WT-MEK5	B2AR ag	MEKK2mut PB1 HTS	ATG4B inhibitor	MEKK2wt confirm	MEKK2mut-MEK5	MEKK3 confirm
COc1ccc(C(=O)NNC(=O)c2ccccn2)cc1	106	0.66	103	-4	-2	-1	·	·	·
CCc1ccccc1N1CC(C(=O)N2Cc3ccccc3CC2C(N)=O)CC1=O (stereo not drawn)	·	·	·	1	·	28	·	·	·
N#Cc1c(-c2ccc(Cl)cc2)c(-c2ccc(Cl)cc2)nn(CCO)c1=O	·	·	·	1	·	0	·	·	·
CCOc1cc(/C=N/NC(=O)CSc2nnc(C)s2)ccc1OCc1ccccc1Cl	132*	0.8	101	-8	-1	-10	106	3	102
Cn1c(=O)c(/C=C/c2ccccc2)nc2ccccc21	122	0.76	86	-23	-2	-5	·	·	·
O=[N+]([O-])c1ccc(OCCCCN2CCc3ccccc3C2)cc1	108	·	113	-1	11	-3	·	·	·
CCOC(=O)C1=C(c2ccccc2)NC(=O)NC1c1cc(Cl)c(O)c(OC)c1 (stereo not drawn)	95	0.51	98	11	-8	-2	·	·	·
CC(C)Oc1cccc(C(=O)C2CCCN(Cc3cccn3-c3ccccn3)C2)c1 (stereo not drawn)	107	-1.2	174*	-4	35	7	115	7	106
O=C(CNC(=O)Cc1ccccc1)NCC(=O)OCc1ccc(C(=O)c2ccccc2)cc1	96	0.34	92	-6	-3	-3	·	·	·
Cc1cc(C)c2c(NC(=S)Nc3ccccc3)n[nH]c2n1	105	-0.24	102	-6	3	-2	·	·	·
Cc1cc2cc(CNC(=O)Nc3ccccc3)ccc2n1C	87	0.75	-4.0*[inhibitor]	-3	4	5	92	3	95
Cc1nc(Cl)c2c(n1)NC(=O)CO2	99	0.17	96	3	0	-6	·	·	·
Cc1ccc(N2C(=O)C3C(c4ccccc4)N4CCCN4C3(C)C2=O)cc1 (stereo not drawn)	66*[inhibitor]	0.63	84	44*	-1	-4	105	2	102
CC(=O)Nc1ccc(Sc2ncnc3scc(-c4ccccc4)c23)cc1	128*	0.37	99	-7	-1	4	102	5	104
